The results in this text go back to ChEMBL document CHEMBL1124052, “New inhibitors of human renin that contain novel Leu-Val replacements. Examination of the P1 site” (J Med Chem, 1988).

Molecules are shown by their SMILES. Non-standard residues stand in square brackets, D forms with d. Residues, ends and D or L forms follow the SMILES beside them. *: point of attachment. hCha = N[C@@H](CCC1CCCCC1)C(=O)O; Cha = N[C@@H](CC1CCCCC1)C(=O)O; Chg = N[C@H](C(=O)O)C1CCCCC1; Boc = CC(C)(C)OC(=O)*

One test has as its target T1, Renin (Homo sapiens) (UniProt P00797).
T1 sequence (whole entry): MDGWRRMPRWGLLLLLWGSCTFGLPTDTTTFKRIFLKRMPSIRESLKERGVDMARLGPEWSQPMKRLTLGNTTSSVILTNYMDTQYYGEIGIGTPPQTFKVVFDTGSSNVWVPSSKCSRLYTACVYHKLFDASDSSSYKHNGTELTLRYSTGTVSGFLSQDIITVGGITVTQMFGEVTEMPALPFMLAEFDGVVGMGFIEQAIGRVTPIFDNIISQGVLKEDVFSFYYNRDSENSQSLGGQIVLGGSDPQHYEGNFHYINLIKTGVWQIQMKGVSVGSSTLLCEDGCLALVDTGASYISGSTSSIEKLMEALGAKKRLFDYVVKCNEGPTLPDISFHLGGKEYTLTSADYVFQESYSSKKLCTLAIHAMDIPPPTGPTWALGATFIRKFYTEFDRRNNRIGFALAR
Nature of the test: Inhibitory activity against human renal renin at pH 6 at concentration 10E-5 M.
Conditions: not given
One may read the inhibition as the drop in the measured response relative to a control, in per cent. A high value points to a response far below the control. In turn, `CC(C)SC[C@H](O)[C@H](CCC1CCCCC1)NC(=O)[C@H](C)NC(=O)[C@H](Cc1ccccc1)NC(=O)OC(C)(C)C` registered an inhibition of 45%.

A further test addresses T1, Renin (Homo sapiens). Nature of the test: (§1) Inhibition of human renal renin at pH 6. The conditions noted are these: concentration not given here. In a few lines: (§2)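 Purified human renal renin (0.24 mGU) was incubated with pure human angiotensinogen (0.21 µM final) in 0.135 M maleate pH 6.0 with 3 mM EDTA, 1.4 mM PMSF, 0.44% BSA and 1% DMSO. At least three inhibitor levels bracketing the IC50 were preincubated with renin for 5.0 min at 37 °C, then reacted 10.0 min. The reaction was stopped by freezing, angiotensin I was measured by RIA, and the IC50 was taken by regression of percent inhibition.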
Consider `Cc1cc(C)c(C[C@H](NC(=O)[C@H](C)NC(=O)[C@H](Cc2ccccc2)NC(=O)OC(C)(C)C)[C@@H](O)CSC(C)C)c(C)c1`, for which the inhibition stood at 5%.

Compound `CC(C)SC[C@H](O)[C@@H](NC(=O)[C@H](C)NC(=O)[C@H](Cc1ccccc1)NC(=O)OC(C)(C)C)C(c1ccccc1)c1ccccc1` registered an inhibition of 11%.

`CC(C)SC[C@H](O)[C@@H](NC(=O)[C@H](Cc1c[nH]cn1)NC(=O)[C@H](Cc1ccccc1)NC(=O)OC(C)(C)C)C(c1ccccc1)c1ccccc1`: the inhibition was found to be 3%.

The next test concerns the target T2, Renin (Homo sapiens, UniProt P00797).
T2 sequence (P00797 whole entry): T1 sequence (whole entry)
The test is described as §1.
Conditions: not given
The method, boiled down: as §2
The term IC50 denotes the concentration at which inhibition is half-maximal. In turn, `CC(C)SC[C@H](O)[C@@H](NC(=O)[C@H](C)NC(=O)[C@H](Cc1ccccc1)NC(=O)OC(C)(C)C)C1CCCCC1` had an IC50 of 1500 nM.

Regarding `CC(C)SC[C@H](O)[C@H](CC12CC3CC(CC(C3)C1)C2)NC(=O)[C@H](Cc1c[nH]cn1)NC(=O)[C@H](Cc1ccccc1)NC(=O)OC(C)(C)C`, the half-inhibitory concentration (IC50) is 2500 nM.

`CC(C)C[C@H](NC(=O)[C@H](Cc1cnc[nH]1)NC(=O)[C@H](Cc1ccccc1)NC(=O)OC(C)(C)C)[C@@H](O)CSC(C)C` had a half-inhibitory concentration (IC50) of 81 nM.

Consider `CC(C)SC[C@H](O)[C@H](CC1CCCCC1)NC(=O)[C@H](C)NC(=O)[C@H](Cc1ccccc1)NC(=O)OC(C)(C)C`, for which the IC50 stood at 9 nM.

In turn, `C[C@H](NC(=O)[C@H](Cc1ccccc1)NC(=O)OC(C)(C)C)C(=O)N[C@H](C=O)CCC1CCCCC1` (Boc-Phe-Ala-[hCha]-aldehyde) showed an IC50 of 55000 nM.

Compound `CC(C)SC[C@H](O)[C@H](CCC1CCCCC1)NC(=O)[C@H](Cc1c[nH]cn1)NC(=O)[C@H](Cc1ccccc1)NC(=O)OC(C)(C)C` yielded an IC50 of 1500 nM.

Compound `CC(C)C[C@@H](C=O)NC(=O)[C@H](C)NC(=O)[C@H](Cc1ccccc1)NC(=O)OC(C)(C)C` (Boc-Phe-Ala-Leu-aldehyde) gave a 50% inhibitory concentration (IC50) of 20000 nM.

For the compound `C[C@H](NC(=O)[C@H](Cc1ccccc1)NC(=O)OC(C)(C)C)C(=O)N[C@H](C=O)CC1CCCCC1` (Boc-Phe-Ala-[Cha]-aldehyde), the 50% inhibitory concentration (IC50) was determined as 460 nM.

`C[C@H](NC(=O)[C@H](Cc1ccccc1)NC(=O)OC(C)(C)C)C(=O)N[C@H](C=O)C(C1CCCCC1)C1CCCCC1` returned a concentration for half-maximal inhibition (IC50) of 40000 nM.

In the case of `C[C@H](NC(=O)[C@H](Cc1ccccc1)NC(=O)OC(C)(C)C)C(=O)N[C@H](C=O)CC12CC3CC(CC(C3)C1)C2`, 35000 nM corresponded to half-maximal inhibition (IC50).

The compound `CC(C)SC[C@H](O)[C@H](Cc1ccccc1)NC(=O)[C@H](C)NC(=O)[C@H](Cc1ccccc1)NC(=O)OC(C)(C)C` yielded an IC50 of 170 nM.

Regarding `C[C@H](NC(=O)[C@H](Cc1ccccc1)NC(=O)OC(C)(C)C)C(=O)N[C@H](C=O)C1CCCCC1` (Boc-Phe-Ala-[Chg]-aldehyde), the IC50 was 1000 nM.

The compound `CC(C)SC[C@H](O)[C@@H](NC(=O)[C@H](Cc1cnc[nH]1)NC(=O)[C@H](Cc1ccccc1)NC(=O)OC(C)(C)C)C1CCCCC1` returned a half-maximal inhibitory concentration (IC50) of 150 nM.

Take `CC(C)SC[C@H](O)[C@H](Cc1ccccc1)NC(=O)[C@H](Cc1cnc[nH]1)NC(=O)[C@H](Cc1ccccc1)NC(=O)OC(C)(C)C`: the 50% inhibitory concentration (IC50) amounted to 19 nM.
